Results on five compounds are retold here after ChEMBL document CHEMBL2169746, “Design, synthesis, and antitumor evaluation of 2,4,6-triaryl pyridines containing chlorophenyl and phenolic moiety” (Eur J Med Chem, 2012).

Assay [1] concerns the target DNA topoisomerase 2-alpha (Homo sapiens) (UniProt P11388). The assay can be described thus: Inhibition of human DNA topoisomerase-2alpha-mediated relaxation of supercoiled pBR322 at 20 uM after 30 mins using ethidium bromide staining by agarose gel electrophoresis. Put shortly: (§1)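 200 ng supercoiled pBR322 with 1 unit human topo IIα, with or without compound. Buffer was 10 mM Tris-HCl pH 7.9, 50 mM NaCl, 5 mM MgCl₂, 1 mM EDTA, 1 mM ATP and bovine serum albumin. Incubated 30 min at 30 °C, stopped with EDTA. Products run on 1% agarose gel, 25 V, 4 h, TAE buffer. Compound stocks 20 mM in DMSO.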

Assay [2] has the same target. Kind of assay: Inhibition of human DNA topoisomerase-2alpha-mediated relaxation of supercoiled pBR322 at 100 uM after 30 mins using ethidium bromide staining by agarose gel electrophoresis. Put shortly: as §1
For assay [3], the target named is T1, DNA topoisomerase 1 (Homo sapiens) (UniProt P11387).
T1 sequence (whole entry): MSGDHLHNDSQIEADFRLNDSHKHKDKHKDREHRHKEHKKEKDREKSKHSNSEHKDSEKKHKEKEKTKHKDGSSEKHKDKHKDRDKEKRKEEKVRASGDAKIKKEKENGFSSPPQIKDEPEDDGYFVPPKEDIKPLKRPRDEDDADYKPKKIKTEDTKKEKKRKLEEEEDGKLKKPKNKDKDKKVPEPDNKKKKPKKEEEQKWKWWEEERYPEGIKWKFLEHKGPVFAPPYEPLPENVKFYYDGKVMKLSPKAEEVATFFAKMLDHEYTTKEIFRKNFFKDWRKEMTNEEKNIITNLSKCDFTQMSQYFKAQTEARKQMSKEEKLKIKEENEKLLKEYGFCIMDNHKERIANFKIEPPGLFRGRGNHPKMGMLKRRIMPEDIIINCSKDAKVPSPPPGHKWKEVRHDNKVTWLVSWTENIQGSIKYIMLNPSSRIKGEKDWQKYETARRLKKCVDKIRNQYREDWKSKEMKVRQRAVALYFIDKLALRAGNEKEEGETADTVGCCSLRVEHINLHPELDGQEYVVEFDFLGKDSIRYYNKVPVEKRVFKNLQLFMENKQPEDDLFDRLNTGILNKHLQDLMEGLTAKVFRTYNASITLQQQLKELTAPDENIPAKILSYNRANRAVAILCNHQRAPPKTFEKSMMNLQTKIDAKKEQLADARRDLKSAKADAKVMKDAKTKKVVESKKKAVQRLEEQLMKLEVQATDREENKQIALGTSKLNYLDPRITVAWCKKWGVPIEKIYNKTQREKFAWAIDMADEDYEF
The assay can be described thus: Inhibition of recombinant human DNA topoisomerase-1-mediated relaxation of supercoiled pBR322 at 100 uM after 30 mins using ethidium bromide staining by agarose gel electrophoresis. Put shortly: (§2)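 Compounds from 20 mM DMSO stocks. 100 ng pBR322 plasmid DNA with 1 unit recombinant human topo I, with or without compound, 37 °C for 30 min. Relaxation buffer was 10 mM Tris-HCl pH 7.9, 150 mM NaCl, 0.1% BSA, 1 mM spermidine. Relaxation of supercoiled DNA assessed by gel imaging.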

The subject of assay [4] is DU-145. Kind of assay: Cytotoxicity against human DU145 cells after 2 days by cell counting kit-8 analysis. The class given is functional, cell-based. As to conditions: DU-145, 48 h. The method, boiled down: (§3)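 Cells grown per supplier's instructions, seeded at 2-4 × 10⁴ cells/well and incubated overnight in medium with 10% FBS at 37 °C, 5% CO₂. On day 2, after 4 h FBS starvation, medium was replaced with medium containing graded compound concentrations. Absorbance read at 450 nm. IC50 from a four-parameter logistic fit. Three independent experiments in triplicate, mean ± S.D.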
(In general: Tetrazolium assays rely on reduction of a dye to a coloured formazan, in cell work by metabolically active cells.)

The test system of assay [5] is HEK293. The assay can be described thus: Cytotoxicity against human HEK293 cells after 2 days by cell counting kit-8 analysis. The class given is cell-based. As to conditions: HEK293, 48 h. Put shortly: as §3
Assay [6] concerns the target T1, DNA topoisomerase 1 (Homo sapiens). Kind of assay: Inhibition of recombinant human DNA topoisomerase-1-mediated relaxation of supercoiled pBR322 at 20 uM after 30 mins using ethidium bromide staining by agarose gel electrophoresis. The method, boiled down:
as §2

For assay [7], the system named is HCT-15. Kind of assay: Cytotoxicity against human HCT15 cells after 2 days by cell counting kit-8 analysis. It counts as functional, cell-based. As to conditions: HCT-15, 48 h. Put shortly: as §3
Assay [8] deals with T47D. The assay can be described thus: Cytotoxicity against human T47D cells after 2 days by cell counting kit-8 analysis. It counts as functional, cell-based. As to conditions: 48 h. The method, boiled down: as §3

Sequence of DNA topoisomerase 2-alpha (Homo sapiens) (P11388 whole entry): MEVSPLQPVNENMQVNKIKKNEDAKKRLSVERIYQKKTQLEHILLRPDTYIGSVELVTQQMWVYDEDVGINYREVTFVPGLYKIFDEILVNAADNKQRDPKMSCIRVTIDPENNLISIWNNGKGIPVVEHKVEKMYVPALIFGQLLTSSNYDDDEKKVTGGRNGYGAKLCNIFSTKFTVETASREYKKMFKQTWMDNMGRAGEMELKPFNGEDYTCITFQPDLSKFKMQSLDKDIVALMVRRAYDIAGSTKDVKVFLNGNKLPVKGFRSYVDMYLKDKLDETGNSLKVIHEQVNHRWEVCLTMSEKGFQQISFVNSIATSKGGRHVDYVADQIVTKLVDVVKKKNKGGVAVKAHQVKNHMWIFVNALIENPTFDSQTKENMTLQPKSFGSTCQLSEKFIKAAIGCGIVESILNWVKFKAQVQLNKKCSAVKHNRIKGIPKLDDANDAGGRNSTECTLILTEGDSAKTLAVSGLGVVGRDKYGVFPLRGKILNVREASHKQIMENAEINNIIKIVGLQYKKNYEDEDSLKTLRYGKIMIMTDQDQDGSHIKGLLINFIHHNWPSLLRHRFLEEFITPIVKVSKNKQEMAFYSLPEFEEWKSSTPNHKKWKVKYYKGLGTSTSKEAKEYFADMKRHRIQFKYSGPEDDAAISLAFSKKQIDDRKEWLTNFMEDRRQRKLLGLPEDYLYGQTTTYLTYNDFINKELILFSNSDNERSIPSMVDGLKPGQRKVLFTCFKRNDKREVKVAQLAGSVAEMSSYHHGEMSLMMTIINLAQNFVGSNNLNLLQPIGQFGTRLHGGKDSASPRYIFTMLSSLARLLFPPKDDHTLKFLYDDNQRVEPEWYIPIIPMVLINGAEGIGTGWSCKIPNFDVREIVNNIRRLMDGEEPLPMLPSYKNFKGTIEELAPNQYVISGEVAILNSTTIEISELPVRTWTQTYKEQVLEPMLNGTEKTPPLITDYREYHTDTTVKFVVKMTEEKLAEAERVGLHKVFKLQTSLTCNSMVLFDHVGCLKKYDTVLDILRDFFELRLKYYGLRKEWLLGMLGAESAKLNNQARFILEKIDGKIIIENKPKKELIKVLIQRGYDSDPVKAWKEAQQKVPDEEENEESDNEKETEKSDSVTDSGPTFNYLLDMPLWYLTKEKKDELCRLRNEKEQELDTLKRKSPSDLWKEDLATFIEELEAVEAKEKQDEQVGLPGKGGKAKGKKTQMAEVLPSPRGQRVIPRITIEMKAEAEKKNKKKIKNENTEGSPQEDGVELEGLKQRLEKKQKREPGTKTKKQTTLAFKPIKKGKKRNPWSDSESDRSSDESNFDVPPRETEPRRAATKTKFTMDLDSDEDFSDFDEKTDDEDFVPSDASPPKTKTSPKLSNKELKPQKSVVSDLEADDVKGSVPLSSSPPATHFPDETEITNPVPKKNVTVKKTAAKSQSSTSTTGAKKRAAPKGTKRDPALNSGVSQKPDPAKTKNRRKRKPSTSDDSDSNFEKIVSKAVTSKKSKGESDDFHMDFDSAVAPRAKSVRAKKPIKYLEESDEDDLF

As to `Oc1ccc(-c2cc(-c3ccccc3)nc(-c3ccc(Cl)cc3)c2)cc1`, the inhibition stood at 44.6% in assay [1], 80.9% in assay [2], 68% in assay [3] and 55.2% in assay [6]. Besides, the IC50 in assay [4] came out at 7.27 µM; in assay [5], 4.81 µM; in assay [7] it was 6.92 µM; in assay [8], 4.27 µM.
As for `Oc1ccc(-c2cc(-c3ccc(Cl)cc3)nc(-c3ccsc3)c2)cc1`, the inhibition in assay [1] stood at 67.1%; in assay [2], 83.6%; in assay [3], 47.7%; in assay [6] it was 30.7%. Further, the IC50 in assay [4] was determined as 6.94 µM; in assay [5], 4.86 µM; in assay [7], 6.24 µM; in assay [8] it was 5.49 µM.
In the case of `Oc1ccc(-c2cc(-c3cccc(Cl)c3)nc(-c3ccccn3)c2)cc1`, the inhibition in assay [1] was 0%; in assay [2], 67.5%; in assay [3], 59.4%; in assay [6] it was 0%. Moreover, the IC50 in assay [4] turned out to be 35.2 µM; in assay [5] it was 25.4 µM; in assay [7], 28.2 µM; in assay [8], 27.9 µM.
With `Oc1ccc(-c2cc(-c3ccc(Cl)cc3)nc(-c3cccs3)c2)cc1`, the inhibition was 22% in assay [1], 77.2% in assay [2], 38.8% in assay [3] and 0% in assay [6]. The IC50 in assay [4] is 7.66 µM; in assay [5], 4.52 µM; in assay [7], 6.47 µM; in assay [8] it was 6.45 µM.
As to `Oc1cccc(-c2cc(-c3ccc(Cl)cc3)nc(-c3ccccn3)c2)c1`, the inhibition in assay [1] was found to be 13.1%; in assay [2], 59.4%; in assay [3], 30%; in assay [6], 0%. In addition, the IC50 in assay [4] was 8.09 µM; in assay [5] it was 14 µM; in assay [7] it was 13.5 µM; in assay [8], 13.9 µM.

One may read the inhibition as how much of the control response was suppressed. For orientation: IC50 means the point on the concentration scale where inhibition reaches its midpoint. Read a high IC50 as weaker potency.
